From ChEMBL document CHEMBL2331391, “Peroxisome proliferator-activated receptor-γ mediates the anti-inflammatory effect of 3-hydroxy-4-pyridinecarboxylic acid derivatives: synthesis and biological evaluation” (Eur J Med Chem, 2013)
Active and inactive are the calls of the source. The rule behind the calls is not given here.

What was measured:
Macrophage [1] = assay: Antiinflammatory activity in human macrophages assessed as inhibition of LPS-induced IL-1beta release at 10 uM preincubated for 30 mins before LPS-challenge measured after 24 hrs post challenge by ELISA; assay type: functional, cell-based
Outline: (§1)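 Human blood PBMC-derived macrophages were used after 10 days of culture. Purity >95% (esterase, CD14, morphology). Cells were pretreated 30 min at 37 °C with compound, then given 100 ng/mL LPS (S. enteritidis) for 24 h. TNFα, IL-1β and IL-8 in conditioned medium were measured by ELISA. Working solutions were endotoxin-tested by LAL (<3 pg/mL).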

[2] = Cytotoxicity against human macrophages at 10 '5 uM after 72 hrs by MTT assay; assay type: cell-based; details: macrophage
[3] = Cytotoxicity against human macrophages up to 100 uM after 72 hrs by MTT assay; assay type: cell-based; details: macrophage
Macrophage [4] = assay: Antiinflammatory activity in human macrophages assessed as inhibition of LPS-induced IL-8 release at 10 uM preincubated for 30 mins before LPS-challenge measured after 24 hrs post challenge by ELISA; assay type: functional, cell-based; outline: as §1
[5] = Cytotoxicity against human macrophages at 10 '4 uM after 72 hrs by MTT assay; assay type: cell-based; details: macrophage
Macrophage [6] = assay: Antiinflammatory activity in human macrophages assessed as inhibition of LPS-induced TNFalpha release at 10 uM preincubated for 30 mins before LPS-challenge measured after 24 hrs post challenge by ELISA; assay type: functional, cell-based; outline: as §1
[7] = Antiinflammatory activity in human macrophages assessed as inhibition of LPS-induced TNFalpha release at 100 uM preincubated for 30 mins before LPS-challenge measured after 24 hrs post challenge by ELISA (reference value: 1682 +/-190 ng/ml); assay type: functional, Macrophage; outline: as §1
[8] = Antiinflammatory activity in human macrophages assessed as inhibition of LPS-induced TNFalpha release at 10 '-3 uM preincubated for 30 mins before LPS-challenge measured after 24 hrs post challenge by ELISA (reference value: 1682 +/-190 ng/ml); assay type: functional, Macrophage; outline: as §1
[9] = Antiinflammatory activity in human macrophages assessed as inhibition of LPS-induced IL8 release at 1 uM preincubated for 30 mins before LPS-challenge measured after 24 hrs post challenge by ELISA (reference value: 7.86 +/-0.17 ng/ml); assay type: functional, Macrophage; outline: as §1
[10] = Antiinflammatory activity in human macrophages assessed as inhibition of LPS-induced TNFalpha release at 5 uM preincubated for 30 mins before LPS-challenge measured after 24 hrs post challenge by ELISA (reference value: 1682 +/-190 ng/ml); assay type: functional, Macrophage; outline: as §1
[11] = Antiinflammatory activity in human macrophages assessed as inhibition of LPS-induced IL8 release at 10 uM preincubated for 30 mins before LPS-challenge measured after 24 hrs post challenge by ELISA (reference value: 7.86 +/-0.17 ng/ml); assay type: functional, Macrophage; outline: as §1
[12] = Antiinflammatory activity in human macrophages assessed as inhibition of LPS-induced IL8 release at 10 '-3 uM preincubated for 30 mins before LPS-challenge measured after 24 hrs post challenge by ELISA (reference value: 7.86 +/-0.17 ng/ml); assay type: functional, Macrophage; outline: as §1
[13] = Antiinflammatory activity in human macrophages assessed as inhibition of LPS-induced IL8 release at 10 '-2 uM preincubated for 30 mins before LPS-challenge measured after 24 hrs post challenge by ELISA (reference value: 7.86 +/-0.17 ng/ml); assay type: functional, Macrophage; outline: as §1
[14] = Antiinflammatory activity in human macrophages assessed as inhibition of LPS-induced TNFalpha release at 10 uM preincubated for 30 mins before LPS-challenge measured after 24 hrs post challenge by ELISA (reference value: 1682 +/-190 ng/ml); assay type: functional, Macrophage; outline: as §1
[15] = Antiinflammatory activity in human macrophages assessed as inhibition of LPS-induced TNFalpha release at 10 '-2 uM preincubated for 30 mins before LPS-challenge measured after 24 hrs post challenge by ELISA (reference value: 1682 +/-190 ng/ml); assay type: functional, Macrophage; outline: as §1
[16] = Antiinflammatory activity in human macrophages assessed as inhibition of LPS-induced IL8 release at 100 uM preincubated for 30 mins before LPS-challenge measured after 24 hrs post challenge by ELISA (reference value: 7.86 +/-0.17 ng/ml); assay type: functional, Macrophage; outline: as §1
[17] = Antiinflammatory activity in human macrophages assessed as inhibition of LPS-induced IL8 release at 5 uM preincubated for 30 mins before LPS-challenge measured after 24 hrs post challenge by ELISA (reference value: 7.86 +/-0.17 ng/ml); assay type: functional, Macrophage; outline: as §1
[18] = Antiinflammatory activity in human macrophages assessed as inhibition of LPS-induced TNFalpha release at 1 uM preincubated for 30 mins before LPS-challenge measured after 24 hrs post challenge by ELISA (reference value: 1682 +/-190 ng/ml); assay type: functional, Macrophage; outline: as §1
Mus musculus [19] = assay: Antiinflammatory activity in DSS-induced C57Bl/6 mouse colitis model assessed as inhibition MPO activity in colonic homogenate at 400 mg/kg/day administered intragastrically for 7 days; assay type: functional
Outline: (§2)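 Male C57Bl/6J mice, 8–10 per group, dosed intragastrically daily for 7 days at 400 mg/kg/day (vehicle 100 µL). From day 2, drinking water carried 3.5% w/vol DSS. Killed 5 days after colitis induction. Full-thickness proximal colon homogenised for MPO activity and IL-1β protein.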

Macrophage [20] = assay: Increase in PPAR-gamma mRNA transcript level in human macrophages at 30 mM by quantitative PCR analysis; assay type: functional, cell-based
Mus musculus [21] = assay: Antiinflammatory activity in DSS-induced C57Bl/6 mouse colitis model assessed as inhibition IL-1beta level in colonic homogenate at 400 mg/kg/day administered intragastrically for 7 days; assay type: functional, organism-based; outline: as §2
[22] = biological target: Transcription factor p65 (Mus musculus) (UniProt Q04207); assay: Inhibition of LPS-induced p65 NF-kappaB activation in mouse CMT93 cells assessed as inhibition of in COX-2 expression at 10 uM preincubated for 30 mins before LPS-challenge measured after 6 hrs post challenge by Western blot analysis; assay type: cell-based
Sequence of Transcription factor p65 (Mus musculus) (Q04207 whole entry): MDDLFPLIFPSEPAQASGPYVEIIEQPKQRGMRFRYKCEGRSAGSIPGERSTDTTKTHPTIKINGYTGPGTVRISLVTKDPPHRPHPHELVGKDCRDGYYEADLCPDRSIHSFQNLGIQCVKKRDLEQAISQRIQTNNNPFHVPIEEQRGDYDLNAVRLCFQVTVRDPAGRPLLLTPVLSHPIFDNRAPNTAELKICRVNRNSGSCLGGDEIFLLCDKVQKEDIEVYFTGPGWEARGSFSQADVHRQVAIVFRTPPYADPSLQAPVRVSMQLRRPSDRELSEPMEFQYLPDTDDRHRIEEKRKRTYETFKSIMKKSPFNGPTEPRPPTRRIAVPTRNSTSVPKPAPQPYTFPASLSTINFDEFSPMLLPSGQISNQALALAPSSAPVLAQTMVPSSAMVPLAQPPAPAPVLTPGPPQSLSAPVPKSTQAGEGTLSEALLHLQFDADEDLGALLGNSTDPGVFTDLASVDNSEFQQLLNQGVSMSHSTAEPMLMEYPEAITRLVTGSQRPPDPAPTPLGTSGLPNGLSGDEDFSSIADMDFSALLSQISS
Outline: (§3)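 CMT-93 cells were pretreated with 10 µM compound and stimulated with LPS for 6 h. Lysates were run on 10% SDS-PAGE and transferred to PVDF. Blots were probed overnight at 4 °C for phospho-p65, IκBα or COX-2 (1:1000), with HRP detection.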

CMT93 [23] = assay: Increase in ROS production in mouse CMT93 cells at 10 uM measured after 30 mins by DCFDA fluorescence assay (reference value: 2.64 %); assay type: functional, cell-based
Macrophage [24] = assay: Increase in PPAR-gamma mRNA transcript level in human macrophages at 10 uM by quantitative PCR analysis; assay type: functional, cell-based
Macrophage [25] = assay: Antiinflammatory activity in human macrophages assessed as inhibition of LPS-induced increase in TNFalpha mRNA transcript at 10 uM preincubated for 30 mins before LPS-challenge measured after 24 hrs post challenge by quantitative PCR analysis in presence of PPAR-gamma antagonist PD68235; assay type: functional, cell-based
CMT93 [26] = assay: Increase in ROS production in LPS-stimulated mouse CMT93 cells at 10 uM preincubated for 30 mins before LPS-challenge measured after 30 mins post challenge by DCFDA fluorescence assay (reference value: 2.64 %); assay type: functional, cell-based
[27] = biological target: Transcription factor p65 (Mus musculus) (UniProt Q04207); assay: Inhibition of LPS-induced p65 NF-kappaB promoter activation in mouse CMT93 cells at 10 uM preincubated for 30 mins before LPS-challenge measured after 6 hrs post challenge by luciferase reporter gene assay; assay type: cell-based
Outline: (§4)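 CMT-93 cells (1×10⁵/well) were transfected with an NF-κB or PPRE luciferase reporter plus CMV-β-Gal. At 24 h they were treated with compound for 30 min, then with 100 ng/mL LPS for 6 h. Cells were lysed in Tris/EDTA/DTT/Triton buffer and supernatant luciferase was read by luminometer. Results are fold over untreated cells.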

[28] = biological target: T1, Peroxisome proliferator-activated receptor gamma (Mus musculus) (UniProt P37238); assay: Induction of PPAR-gamma promoter activity in LPS-stimulated mouse CMT93 cells at 10 uM preincubated for 30 mins before LPS-challenge measured after 6 hrs post challenge by luciferase reporter gene assay; assay type: cell-based; outline: as §4
T1 sequence (whole entry): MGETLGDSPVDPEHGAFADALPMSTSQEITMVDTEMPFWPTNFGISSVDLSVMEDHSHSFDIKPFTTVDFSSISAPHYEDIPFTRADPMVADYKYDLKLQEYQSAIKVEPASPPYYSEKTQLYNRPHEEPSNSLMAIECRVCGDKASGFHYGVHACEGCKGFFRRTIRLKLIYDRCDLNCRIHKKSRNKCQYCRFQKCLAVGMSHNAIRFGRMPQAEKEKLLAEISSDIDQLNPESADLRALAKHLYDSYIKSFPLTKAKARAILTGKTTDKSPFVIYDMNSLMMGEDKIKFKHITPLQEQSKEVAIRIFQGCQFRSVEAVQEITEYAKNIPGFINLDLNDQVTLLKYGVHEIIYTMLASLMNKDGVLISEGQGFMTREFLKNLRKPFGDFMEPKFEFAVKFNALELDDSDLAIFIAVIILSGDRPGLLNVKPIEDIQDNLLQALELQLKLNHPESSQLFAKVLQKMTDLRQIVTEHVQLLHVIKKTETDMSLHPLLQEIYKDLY

[29] = biological target: T1, Peroxisome proliferator-activated receptor gamma (Mus musculus); assay: Induction of PPAR-gamma promoter activity in mouse CMT93 cells at 10 uM by luciferase reporter gene assay; assay type: cell-based; outline: as §4
CMT93 [30] = assay: Increase in ROS production in LPS-stimulated mouse CMT93 cells at 10 uM preincubated for 30 mins before LPS-challenge measured after 24 hrs post challenge by DCFDA fluorescence assay in presence of alpha-tocopherol; assay type: functional, cell-based
Macrophage [31] = assay: Antiinflammatory activity in human macrophages assessed as inhibition of LPS-induced TNFalpha mRNA transcript accumulation at 10 uM preincubated for 30 mins before LPS-challenge measured after 24 hrs post challenge by quantitative PCR analysis; assay type: functional, cell-based
Outline: (§5)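 Monocyte-derived human macrophages were pretreated with 10 µM compound, then stimulated with LPS for 24 h. RNA was extracted and TNFα and IL8 transcripts were quantified by real-time RT-PCR with UPL probes. GAPDH served as reference gene.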

CMT93 [32] = assay: Increase in ROS production in LPS-stimulated mouse CMT93 cells at 10 uM preincubated for 30 mins before LPS-challenge measured after 24 hrs post challenge by DCFDA fluorescence assay in presence of PPAR-gamma antagonist PD68235; assay type: functional, cell-based
[33] = biological target: Transcription factor p65 (Mus musculus) (UniProt Q04207); assay: Inhibition of LPS-induced p65 NF-kappaB activation in mouse CMT93 cells assessed as inhibition of in IkBalpha degradation at 10 uM preincubated for 30 mins before LPS-challenge measured after 6 hrs post challenge by Western blot analysis; assay type: cell-based; outline: as §3
[34] = biological target: Transcription factor p65 (Mus musculus) (UniProt Q04207); assay: Inhibition of LPS-induced p65 NF-kappaB phosphorylation in mouse CMT93 cells at 10 uM preincubated for 30 mins before LPS-challenge measured after 6 hrs post challenge by Western blot analysis; assay type: cell-based; outline: as §3
Macrophage [35] = assay: Antiinflammatory activity in human macrophages assessed as inhibition of LPS-induced increase in IL8 level at 10 uM preincubated for 30 mins before LPS-challenge measured after 24 hrs post challenge by ELISA in presence of PPAR-gamma antagonist PD68235; assay type: functional, cell-based
Outline: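 Human macrophages were pre-exposed to 20 µM PPARγ antagonist PD68235 alongside 10 µM compound, then challenged with 100 ng/mL LPS. After 24 h, IL8 protein in conditioned medium was measured by ELISA.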

Macrophage [36] = assay: Antiinflammatory activity in human macrophages assessed as inhibition of LPS-induced IL8 mRNA transcript accumulation at 10 uM preincubated for 30 mins before LPS-challenge measured after 24 hrs post challenge by quantitative PCR analysis; assay type: functional, cell-based; outline: as §5

SMILES	inhibition (Macrophage [1])	Activity [2]	Activity [3]	inhibition (Macrophage [4])	Activity [5]	inhibition (Macrophage [6])	Activity [7] [ng/mL]	Activity [8] [ng/mL]	Activity [9] [ng/mL]	Activity [10] [ng/mL]	Activity [11] [ng/mL]	Activity [12] [ng/mL]	Activity [13] [ng/mL]	Activity [14] [ng/mL]	Activity [15] [ng/mL]	Activity [16] [ng/mL]	Activity [17] [ng/mL]	Activity [18] [ng/mL]	inhibition (Mus musculus [21])	other results
Cc1nccc(C(=O)O)c1O	inactive	Toxic	Non-toxic	inactive	Toxic	inactive														
O=C(O)c1ccncc1O	inactive	Toxic	Non-toxic	inactive	Toxic	inactive														
Cc1c(O)c(C(=O)O)cc[n+]1C.[Cl-]	Active			Active		Active	901	1626	7.04	1394	6.4	7.45	7.23	1404	1418	4.03	7.34	1368		
Nc1ccc(O)c(C(=O)O)c1																			inactive	inhibition (Mus musculus [19]): Active; Activity (Macrophage [20]): Active
O=C(O)c1ccnc(CO)c1O	inactive	Toxic	Non-toxic	inactive	Toxic	inactive														
C[n+]1ccc(C(=O)O)c(O)c1.[Cl-]	Active	Toxic	Non-toxic	Active	Toxic	Active	1069	1689	7.32	1738	5.4	7.98	7.56	1084	1654	4.43	7.34	1651	Active	inhibition [22]: Active; Activity (CMT93 [23]): Active; Activity (Macrophage [24]): Active; inhibition (Macrophage [25]): inactive; Activity (CMT93 [26]): Active; inhibition [27]: Active; Activity [28]: Active; Activity [29]: Active; Activity (CMT93 [30]): inactive; inhibition (Macrophage [31]): Active; Activity (CMT93 [32]): inactive; inhibition [33]: Active; inhibition in vivo at 400 mg/kg/day (Mus musculus [19]; C57Bl/6, po, 168 h, route intragastric): 56%; inhibition [34]: Active; inhibition (Macrophage [35]): Active; inhibition (Macrophage [36]): Active
